Screens deposited in PubChem by The Scripps Research Institute Molecular Screening Center.
M18AAP inhibitor – PfM18AAP enzyme inhibition. recombinant PfM18AAP, H-Glu-NHMec fluorogenic cleavage. inhibition, % at 7.35 µM. 290,000 compounds, 1.2% hits;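 active = inhibition above the campaign mean inhibition over all tested compounds plus 3 SD, cut at about 28% in these data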;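 also: 0% = plate median of test compound wells and 100% = 2 mM ZnCl2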
VIM-2 inhibitor – blocks Pseudomonas aeruginosa VIM-2 metallo-beta-lactamase. purified VIM-2, nitrocefin hydrolysis, epi-absorbance fluorescence. inhibition, % at 5.6 µM. 290,000 compounds, 0.89% hits. AID 1527;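 active = inhibition above the mean of all tested compounds plus 3 SD, cutoff set per screening run, cut at about 7.5% in these data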;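 also: red hydrolysis product quenches plate fluorescence so inhibitors raise well fluorescence; 0% = enzyme with DMSO and 100% = DMSO without enzyme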
CTSL1 counter – cathepsin L1 inhibition, PFM18AAP counter-screen; 300,000 compounds, 0.49% hits; AID 1906; recombinant F. hepatica cathepsin L1, Z-Leu-Arg-MCA fluorescence; inhibition, % at 5.96 µM;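 active = inhibition above the mean of all tested compounds plus 3 SD, set per screening campaign, cut at about 17% in these data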;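 also: 0% = plate median of test compound wells and 100% = 1 µM Z-Phe-Ala-diazomethylketone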
IMP-1 inh-1 – blocks Pseudomonas aeruginosa IMP-1 metallo-beta-lactamase; purified IMP-1, nitrocefin hydrolysis, epi-absorbance fluorescence; inhibition, % at 5.6 µM; 290,000 compounds, 0.45% hits; AID 1556;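 active = inhibition above the mean plus 3 SD of all compounds in the same screening run, cut at about 4.5% in these data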;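 also: 0% = IMP-1 with DMSO and 100% = DMSO wells lacking enzyme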
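System – purified recombinant IMP-1 beta-lactamase · Input – IMP-1 dispensed at 0.2 nM · Timing – 15 min preincubation plus 25 min reaction at 25 °C · Signal – Epi-absorbance fluorescence, 480 nm excitation, 530 nm emission · Measure – percent IMP-1 inhibition derived from blank-referenced optical density · Controls – Enzyme-plus-DMSO low control, enzyme-free DMSO high control · Replication – singlicate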
IMP-1 inh-2 – blocks IMP-1 metallo-beta-lactamase in VIM-2 selectivity screen. shares compounds with VIM-2 inhibitor. inhibition, % at 5.6 µM. 1,300 tested, under 10 active. purified IMP-1, nitrocefin hydrolysis, epi-absorbance fluorescence; call rule not given here;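 also: 0% = enzyme with vehicle and 100% = vehicle without enzyme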
VIM-2 FRET ctr – VIM-2 FRET inhibition, artifact counter-screen; inhibition, % at 5.6 µM; purified VIM-2, CCF2 FRET substrate hydrolysis; 1,300 compounds, 23% hits; AID 1857; shares compounds with VIM-2 inhibitor;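 active = inhibition above the mean of all tested compounds plus 3 SD, cut at about 19% in these data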;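 also: 0% = VIM-2 plus DMSO and 100% = no enzyme wells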
TEM-1 inh – selectivity counter-screen for VIM-2 inhibitors: E. coli TEM-1 inhibitors. shares compounds with VIM-2 inhibitor. Purified TEM-1, nitrocefin hydrolysis, epi-absorbance fluorescence. inhibition, % at 5.6 µM. 1,300 compounds, 3% hits;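 active = inhibition above that campaign's mean inhibition plus 3 SD, cut at about 0.46% in these data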;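 also: 0% = TEM-1 with DMSO and 100% = TEM-1 with 100 µM potassium clavulanate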
Target sequence (P62593 whole entry, looked up): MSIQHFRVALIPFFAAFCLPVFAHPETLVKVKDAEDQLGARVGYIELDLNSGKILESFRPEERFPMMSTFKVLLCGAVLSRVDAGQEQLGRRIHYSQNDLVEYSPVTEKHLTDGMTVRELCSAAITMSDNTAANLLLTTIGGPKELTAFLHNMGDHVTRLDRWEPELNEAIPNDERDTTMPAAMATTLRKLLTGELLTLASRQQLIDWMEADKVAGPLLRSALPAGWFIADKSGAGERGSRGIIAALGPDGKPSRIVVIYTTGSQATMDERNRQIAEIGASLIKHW
VIM-2 inh conf – confirmation of P. aeruginosa VIM-2 metallo-beta-lactamase inhibitors; 1,300 compounds, 96% hits; AID 2187; shares compounds with VIM-2 inhibitor; inhibition, % at 5.6 µM; purified VIM-2, nitrocefin hydrolysis, epi-absorbance;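 active = inhibition of the VIM-2 beta-lactamase enzyme above about 11% from the earlier first-round screen, limit read from the data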;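 also: 0% = VIM-2 with DMSO and 100% = buffer wells without enzyme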
Active calls of the source: *; nt = not tested or not shown. Shown are actives, neighbours in structure and some others; about 2.7% of the full set was active somewhere.

SMILES	M18AAP inhibitor	VIM-2 inhibitor	CTSL1 counter	IMP-1 inh-1	IMP-1 inh-2	VIM-2 FRET ctr	TEM-1 inh	VIM-2 inh conf
CCCCn1c(-c2ccoc2C)n[nH]c1=S	22	16*	1	-4	-2	45*	-2	30*
COc1ccc(CNC(=O)C/C(C)=N/NC(=O)COc2cccc(C)c2)cc1	8	-3	-2	-3	nt	nt	nt	nt
CCSc1nccc(-c2nn(-c3ccc(C)cc3)ccc2=O)n1	9	28*	2	0	-1	4	0	39*
CN1CCN(C(=O)CSc2nc(-c3cccs3)ccc2C#N)CC1	8	28*	0	-2	-3	4	-7	50*
CN(CCCNC(=O)c1cc2c(Cl)nc3ccccc3c2s1)Cc1ccccc1	5	22*	4	1	-2	2	-7	31*
COc1ccc(C(=O)NC(C)c2ccc(-n3ccnc3)cc2)c(OC)c1 (configuration not stated)	3	22*	-3	-3	-5	-7	-8	34*
O=Cc1ccc2ccc3cccnc3c2n1	3	59*	-1	-1	-4	-5	-5	70*
CCCCn1c(CNC(=O)C23CC4CC(CC(C4)C2)C3)nnc1SC(C)CC (configuration not stated)	3	-3	6	-3	nt	nt	nt	nt
COCCn1cc(C(=O)NCCCOC(C)C)c2c3ccccc3n(C)c2c1=O	1	1	2	-2	nt	nt	nt	nt
c1coc(-c2nnc3sc(Cc4cccs4)nn23)c1	10	2	-4	-4	nt	nt	nt	nt
Cc1nc(N)c(C#N)c(-c2ccc3c(c2)OCO3)c1C	-1	-1	nt	-3	nt	nt	nt	nt
Cc1nnc(SCC(=O)NC2CCCCC2)[nH]c1=O	10	-2	-1	-4	nt	nt	nt	nt
CCN1CCCC1CNC(=O)c1ccc2c(c1)NC(=O)/C(=C\c1ccc(OC)c(OC)c1)S2 (configuration not stated)	5	21*	2	1	-4	14	-7	24*
CCCCN(CC)CCCNC(=O)c1cc2c(-c3ccc(OC)c(OC)c3)nn(C)c2s1	-9	13*	7	-4	-3	1	-5	24*
O=C(COc1ccc2c3c(c(=O)oc2c1)CCC3)NCCCN1CCOCC1	-2	24*	1	0	-3	3	-6	31*
COc1ccc(S(=O)(=O)n2nc(OC(=O)c3cccs3)cc2NC(=O)c2cccs2)cc1	-1	74*	-13	-1	-3	37*	5.7*	16*
CN(C)CCNC(=O)c1csc(Nc2cccc3ccccc23)n1	11	13*	-8	-2	-2	-1	-3	22*
COC(=O)c1cc(Nc2cc(C)nc3ncnn23)cc(C(=O)OC)c1	4	15*	2	-3	-5	3	-5	35*
Cc1cc(OCC(=O)NCc2cccnc2)c2c(C)c(C)c(=O)oc2c1	1	22*	0	-4	-3	-2	-7	31*
CCc1ccc(OCc2ccc(C(=O)OC)o2)cc1	-2	-1	-5	-1	nt	nt	nt	nt
Cc1ccc(S(=O)(=O)N2CCN(CC(=O)N/N=C/c3ccc(C)o3)CC2)cc1	0	-3	-5	-4	nt	nt	nt	nt
CCc1nc(Nc2ccncc2)c2oc3ccccc3c2n1	-7	44*	1	1	-3	2	-6	54*
CCc1cc(=O)oc2c(C)c(OC(C)C(=O)NCCCn3ccnc3)ccc12 (configuration not stated)	-10	20*	0	-1	-2	-7	-6	30*
CCc1ccc(NC(=O)c2cnc(N3CCN(c4ccccn4)CC3)c3ccccc23)cc1	-11	0	4	-1	nt	nt	nt	nt
O=C(C1=C(O)C(=O)N(Cc2ccco2)C1c1cccs1)c1cccs1 (configuration not stated)	0	-2	7	-1	nt	nt	nt	nt
SMILES	M18AAP inhibitor	VIM-2 inhibitor	CTSL1 counter	IMP-1 inh-1	IMP-1 inh-2	VIM-2 FRET ctr	TEM-1 inh	VIM-2 inh conf
CCO[C@@H]1OC(C(=O)N2CCN(Cc3ccc4c(c3)OCO4)CC2)=C[C@H](C2CC2)[C@H]1CCCO	-1	-2	1	-3	nt	nt	nt	nt
CN1CCN(c2ccc(NC(=O)c3ccc(Br)o3)cc2)CC1	2	14*	-1	-2	-3	3	-6	31*
COc1cccc(CN2CC(C(=O)NC3CCC3)CCC2=O)c1 (configuration not stated)	-12	-2	-2	-2	nt	nt	nt	nt
O=C(NCc1ccccn1)c1ccc2c(c1)N(Cc1ccccc1)CCS2	6	-1	3	0	nt	nt	nt	nt
CCC(C)[C@H](NC(=O)N1CCC(C)CC1)C(=O)OC (some centres not stated)	-2	-2	-1	-1	nt	nt	nt	nt
Cc1c(C)c2ccc(OC(C)C(=O)NC3CC(C)(C)NC(C)(C)C3)cc2oc1=O (configuration not stated)	6	7	-6	-2	nt	nt	nt	nt
COc1ccc(CC(=O)Oc2ccc(F)cc2)cc1	-9	0	5	-1	nt	nt	nt	nt
CCOC(=O)c1cnc2c(CC)cccc2c1NCCCN1CCOCC1	-4	24*	1	0	-3	1	-4	33*
CCn1cc(NC(=O)CCl)c(C)n1	-12	-2	5	-3	nt	nt	nt	nt
COc1cccc(/C=N\NC(=O)c2ccc(Cn3cc(Br)c([N+](=O)[O-])n3)o2)c1O	10	-7	4	-2	nt	nt	nt	nt
CCN1CCN(CC(=O)Nc2ccc(Cl)c(Cl)c2)C(=O)C1=O	4	-4	1	-5	nt	nt	nt	nt
Cc1c(OC(C)C(=O)NCc2ccncc2)ccc2c3c(c(=O)oc12)CCC3 (configuration not stated)	4	23*	-1	-1	-2	-5	-11	36*
S=c1[nH]nc(Cn2c(-c3ccccn3)nc3ccccc32)n1-c1ccc2c(c1)OCCO2	19	23*	-1	-2	-3	49*	-5	31*
CCc1nn(CC(=O)NCCCN2CCOCC2)c(=O)c2cc3sccc3n12	-1	4	-2	-1	nt	nt	nt	nt
Cc1c(OCC(=O)OC(C)C)ccc2c3c(c(=O)oc12)CCC3	-11	4	9	-5	nt	nt	nt	nt
